# Laboratory results taken from publication PMC3302728 (Nature Communications, 2011).
# pEC50: −log10 of the molar value.
# Legend:
# [1] = target: GluN2D ligand-binding domain (Rattus norvegicus, UniProt Q62645, DEL565-685); test: X-ray crystallography; details: co-crystal with 10 mM ligand; D1-D2 cleft
# [2] = target: GluN1/GluN2D NMDA receptor (Rattus norvegicus, UniProt P35439+Q62645); test: EC50 of agonist response; format: cell-based
# Summary of the method: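 Xenopus laevis oocytes injected with 5-10 ng cRNA (GluN1:GluN2 ratio 1:2), stored at 15°C, recorded 2-4 days later at 23°C. Two-electrode voltage clamp at -30 to -60 mV in pH 7.4 HEPES bath with Ba2+ and 30 μM glycine. Concentration-response curves fitted per oocyte with a Hill equation to give EC50 and Hill coefficient.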
# Sequence of GluN2D ligand-binding domain (Q62645 424-564, stated change not applied): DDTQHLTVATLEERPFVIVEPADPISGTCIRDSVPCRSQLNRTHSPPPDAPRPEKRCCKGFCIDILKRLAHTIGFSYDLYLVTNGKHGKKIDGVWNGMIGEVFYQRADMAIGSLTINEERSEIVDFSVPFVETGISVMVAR
# Sequence of GluN2D ligand-binding domain (Q62645 686-827, stated change not applied): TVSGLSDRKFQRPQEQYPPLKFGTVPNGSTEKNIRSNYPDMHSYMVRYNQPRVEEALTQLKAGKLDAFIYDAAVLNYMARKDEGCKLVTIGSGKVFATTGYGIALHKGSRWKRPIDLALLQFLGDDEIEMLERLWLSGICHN
# Sequence of GluN1/GluN2D NMDA receptor (Q62645 28-1323, other chains not shown): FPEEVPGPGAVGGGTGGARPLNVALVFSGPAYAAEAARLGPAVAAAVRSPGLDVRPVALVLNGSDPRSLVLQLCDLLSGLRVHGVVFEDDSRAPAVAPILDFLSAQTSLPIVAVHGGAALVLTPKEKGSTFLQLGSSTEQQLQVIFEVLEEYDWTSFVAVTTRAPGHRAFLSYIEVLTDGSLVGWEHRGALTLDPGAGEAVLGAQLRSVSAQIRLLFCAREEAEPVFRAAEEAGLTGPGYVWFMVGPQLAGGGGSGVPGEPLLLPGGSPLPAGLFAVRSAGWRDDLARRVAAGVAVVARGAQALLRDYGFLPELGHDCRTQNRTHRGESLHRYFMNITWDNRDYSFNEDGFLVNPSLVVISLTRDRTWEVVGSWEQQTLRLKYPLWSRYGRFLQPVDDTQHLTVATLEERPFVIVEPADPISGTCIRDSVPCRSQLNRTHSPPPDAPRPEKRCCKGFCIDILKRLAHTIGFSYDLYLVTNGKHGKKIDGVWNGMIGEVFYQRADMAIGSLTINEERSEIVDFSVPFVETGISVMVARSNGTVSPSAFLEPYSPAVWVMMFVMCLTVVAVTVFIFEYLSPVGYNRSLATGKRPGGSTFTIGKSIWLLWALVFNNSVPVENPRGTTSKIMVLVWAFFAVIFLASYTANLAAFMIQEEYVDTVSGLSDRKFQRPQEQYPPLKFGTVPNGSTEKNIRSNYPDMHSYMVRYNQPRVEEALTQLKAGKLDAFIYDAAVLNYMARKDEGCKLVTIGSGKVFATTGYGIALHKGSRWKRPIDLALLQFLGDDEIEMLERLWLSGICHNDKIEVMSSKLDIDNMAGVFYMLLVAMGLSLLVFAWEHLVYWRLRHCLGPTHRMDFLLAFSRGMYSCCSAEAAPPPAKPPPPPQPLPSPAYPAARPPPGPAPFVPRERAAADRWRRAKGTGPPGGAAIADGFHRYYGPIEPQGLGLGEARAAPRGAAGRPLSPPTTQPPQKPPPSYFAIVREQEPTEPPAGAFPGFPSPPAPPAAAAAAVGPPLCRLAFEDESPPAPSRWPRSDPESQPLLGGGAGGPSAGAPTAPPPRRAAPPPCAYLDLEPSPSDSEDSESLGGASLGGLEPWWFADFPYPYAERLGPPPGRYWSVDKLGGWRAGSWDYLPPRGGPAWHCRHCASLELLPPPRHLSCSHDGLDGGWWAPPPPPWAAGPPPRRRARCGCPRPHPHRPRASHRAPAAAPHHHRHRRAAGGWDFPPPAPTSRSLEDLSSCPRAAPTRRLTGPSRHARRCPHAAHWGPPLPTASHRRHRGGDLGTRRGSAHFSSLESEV
Compound,X-ray crystallography [1],pEC50 [2]
N[C@@H](CC(=O)O)C(=O)O [L-aspartate],"GluN2D ligand-binding domain structures in complex with D- and L-glutamate, L-aspartate, and NMDA",5.30
N[C@@H](CCC(=O)O)C(=O)O [L-glutamate],"GluN2D ligand-binding domain structures in complex with D- and L-glutamate, L-aspartate, and NMDA",
N[C@H](CCC(=O)O)C(=O)O [D-glutamate],"GluN2D ligand-binding domain structures in complex with D- and L-glutamate, L-aspartate, and NMDA",
